Reference: ChEMBL document CHEMBL4033653, “Effect of 1,2,3-triazole salts, non-classical bioisosteres of miltefosine, on Leishmania amazonensis” (Bioorg Med Chem, 2017)
pIC50: −log10 of the molar value. Active and inactive are the calls of the source. The rule behind the calls is not given here.

What was measured:
Leishmania amazonensis [1] = test: Antileishmanial activity against Leishmania amazonensis IFLA/BR/1967/PH8 promastigotes after 72 hrs by MTT assay; assay type: functional
Leishmania amazonensis [2] = test: Antileishmanial activity against Leishmania amazonensis WHOM/BR/75/Josefa promastigotes transfected with green fluorescent protein after 72 hrs by MTT assay; assay type: functional
Leishmania amazonensis [3] = test: Antileishmanial activity against Leishmania amazonensis IFLA/BR/1967/PH8 promastigotes transfected with red fluorescent protein after 72 hrs by MTT assay; assay type: functional; settings: IFLA/BR/1967/PH8, 72 h
Leishmania amazonensis [4] = test: Antileishmanial activity against Leishmania amazonensis IFLA/BR/1967/PH8 amastigotes infected in murine macrophages after 72 hrs by fluorometric analysis; assay type: functional; settings: IFLA/BR/1967/PH8, 72 h
Leishmania amazonensis [5] = test: Antileishmanial activity against Leishmania amazonensis WHOM/BR/75/Josefa amastigotes transfected with green fluorescent protein infected in murine macrophages after 72 hrs by fluorometric analysis; assay type: functional
Summary of the method: (§1)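 Infected murine macrophages treated 0.78-100.0 µM for 72 h; fluorescence read at 540/600 nm for RFP parasites (PH8) and 485/528 nm for GFP parasites (Josefa strain); IC50 from three independent experiments in duplicate.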

Leishmania amazonensis [6] = test: Antileishmanial activity against Leishmania amazonensis IFLA/BR/1967/PH8 amastigotes transfected with red fluorescent protein infected in murine macrophages after 72 hrs by fluorometric analysis; assay type: functional; settings: IFLA/BR/1967/PH8, 72 h; summary of the method: as §1
[7] = (§2) Cytotoxicity against mouse peritoneal macrophages after 72 hrs by MTT assay; assay type: cell-based, Peritoneal macrophage; settings: peritoneal macrophages
[8] = Selectivity index, ratio of CC50 for mouse peritoneal macrophages to IC50 for Leishmania amazonensis IFLA/BR/1967/PH8 amastigotes
Summary of the method: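 SI = CC50 for mouse peritoneal macrophages / amastigote IC50. […] IC50: WT-infected macrophages treated with 0.78–100.0 µM in sterile water; burden scored by counting amastigotes and infected/uninfected cells in at least 200 macrophages. Three experiments in duplicate.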

[9] = Selectivity index, ratio of CC50 for mouse peritoneal macrophages to IC50 for Leishmania amazonensis WHOM/BR/75/Josefa amastigotes transfected with green fluorescent protein
Summary of the method: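 SI = CC50 for mouse peritoneal macrophages / GFP amastigote IC50. […] IC50: macrophages infected with GFP-expressing Josefa-strain parasites, treated with 0.78–100.0 µM for 72 h; fluorescence read at 485 nm excitation/528 nm emission. Three experiments in duplicate.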

[10] = Selectivity index, ratio of CC50 for mouse peritoneal macrophages to IC50 for Leishmania amazonensis IFLA/BR/1967/PH8 amastigotes transfected with red fluorescent protein
Summary of the method: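 SI = CC50 for mouse peritoneal macrophages / RFP amastigote IC50. […] IC50: macrophages infected with RFP-expressing PH8 parasites, treated with 0.78–100.0 µM for 72 h; fluorescence read at 540 nm excitation/600 nm emission. Three experiments in duplicate.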

Leishmania amazonensis [11] = test: Induction of ROS accumulation in Leishmania amazonensis IFLA/BR/1967/PH8 promastigotes at 22 uM after 72 hrs by H2DCFDA staining-based fluorometric analysis relative to control; assay type: functional
Summary of the method: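 WT exponential-phase promastigotes treated at 25 °C; adjusted to 2x10^7 cells in PBS, loaded with H2DCFDA 30 min dark at room temperature; fluorescence 485/528 nm versus untreated; three independent experiments.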

Leishmania amazonensis [12] = test: Induction of apoptosis in Leishmania amazonensis IFLA/BR/1967/PH8 promastigotes assessed as early apoptotic population at 44 uM after 24 hrs by Annexin V-FITC/PI staining based flow cytometric analysis (reference value: 5.29%); assay type: functional
Summary of the method: (§3)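 Exponential-phase WT promastigotes (1x10^7 cells/mL) cultured 24 h at 25 °C; stained annexin V-FITC plus PI, flow cytometry with 10,000 events gated on parasites; quadrant percentages; three independent experiments.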

Leishmania amazonensis [13] = test: Induction of apoptosis in Leishmania amazonensis IFLA/BR/1967/PH8 promastigotes assessed as late apoptotic population at 44 uM after 24 hrs by Annexin V-FITC/PI staining based flow cytometric analysis (reference value: 2.62%); assay type: functional; summary of the method: as §3
Leishmania amazonensis [14] = test: Induction of apoptosis in Leishmania amazonensis IFLA/BR/1967/PH8 promastigotes assessed as necrotic population at 44 uM after 24 hrs by Annexin V-FITC/PI staining based flow cytometric analysis (reference value: 0.03%); assay type: functional; summary of the method: as §3
Leishmania amazonensis [15] = test: Induction of DNA damage in Leishmania amazonensis IFLA/BR/1967/PH8 promastigotes at 22 uM after 24 hrs by TUNEL assay; assay type: functional
Summary of the method: (§4)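 Exponential-phase WT promastigotes (1x10^7 cells/mL) cultured 24 h at 25 °C; DNA fragmentation detected by TUNEL with DAPI counterstain, fluorescence microscopy at 100X.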

Peritoneal macrophage = test: as §2; assay type: cell-based; settings: peritoneal macrophage, 72 h
Leishmania amazonensis [16] = test: Antileishmanial activity against Leishmania amazonensis IFLA/BR/1967/PH8 promastigotes at 2.5 to 20 uM incubated for 72 hrs followed by compound washout measured after 72 hrs by Neubauer chamber method; assay type: functional
Summary of the method: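 WT promastigotes exposed 72 h at 25 °C and counted; centrifuged, washed twice in PBS, adjusted to 10x10^6 cells/mL in drug-free Warren's medium + 10% serum; after 72 h at 25 °C viable cells counted in Neubauer chamber; three independent experiments in duplicate.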

Leishmania amazonensis [17] = test: Induction of lipid inclusions in Leishmania amazonensis IFLA/BR/1967/PH8 promastigotes at 5 uM after 24 hrs by Nile Red satining-based spectrofluorometric analysis; assay type: functional
Summary of the method: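 WT exponential-phase promastigotes (1x10^7 cells/mL) cultured 24 h at 25 °C, stained with Nile Red, fluorescence read spectrofluorometrically versus untreated; three experiments in triplicate.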

Leishmania amazonensis [18] = test: Induction of lipid inclusions in Leishmania amazonensis IFLA/BR/1967/PH8 promastigotes at 2.5 uM after 24 hrs by Nile Red satining-based spectrofluorometric analysis; assay type: functional
Summary of the method: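 WT (PH8) promastigotes at 1x10^7 cells/mL in exponential phase, cultured 24 h at 25 °C with or without 2.5–20.0 µM. Parasites incubated with Nile Red, then fluorescence measured spectrofluorometrically. Reported as arbitrary fluorescence units versus untreated parasites, mean of three experiments run in triplicate.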

Leishmania amazonensis [19] = test: Induction of plasma membrane permeability in Leishmania amazonensis IFLA/BR/1967/PH8 promastigotes form assessed as increase in fluorescence intensity at 20 uM after 24 hrs by PI staining-based spectrofluorometric analysis; assay type: functional
Summary of the method: (§5)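 Exponential WT promastigotes (1x10^7 cells/mL) treated 24 h at 25 °C; washed, PI 1.0 µg/mL 15 min dark at room temperature; fluorescence 540/600 nm as % increase over untreated; heat-killed cells (65 °C, 10 min) as positive control; three independent experiments.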

Leishmania amazonensis [20] = test: Induction of plasma membrane permeability in Leishmania amazonensis IFLA/BR/1967/PH8 promastigotes form assessed as increase in fluorescence intensity at 2.5 to 10 uM after 24 hrs by PI staining-based spectrofluorometric analysis; assay type: functional; summary of the method: as §5
Leishmania amazonensis [21] = test: Induction of morphological changes in Leishmania amazonensis IFLA/BR/1967/PH8 promastigotes assessed as altered parasite shape at 2.5 to 20 uM after 24 hrs by Giemsa staining-based microscopic analysis; assay type: functional
Summary of the method: (§6)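 Exponential-phase promastigotes (1x10^7 cells/mL) treated 24 h at 25 °C; harvested, resuspended in PBS, smeared, ethanol-fixed, Giemsa-stained and examined by light microscopy.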

Leishmania amazonensis [22] = test: Induction of morphological changes in Leishmania amazonensis IFLA/BR/1967/PH8 promastigotes assessed as parasite size reduction at 2.5 to 20 uM after 24 hrs by Giemsa staining-based microscopic analysis; assay type: functional; summary of the method: as §6
Leishmania amazonensis [23] = test: Induction of morphological changes in Leishmania amazonensis IFLA/BR/1967/PH8 promastigotes assessed as rounded cell body at 2.5 to 20 uM after 24 hrs by Giemsa staining-based microscopic analysis; assay type: functional; summary of the method: as §6
Leishmania amazonensis [24] = test: Induction of DNA damage in Leishmania amazonensis IFLA/BR/1967/PH8 promastigotes at 5 to 10 uM after 24 hrs by TUNEL assay; assay type: functional; summary of the method: as §4
Leishmania amazonensis [25] = test: Induction of autophagy in Leishmania amazonensis IFLA/BR/1967/PH8 promastigotes at 2.5 to 10 uM after 24 hrs by MDC staining-based fluorometric analysis; assay type: functional
Summary of the method: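 Exponential WT promastigotes (1x10^7 cells/mL) treated 24 h at 25 °C; washed, adjusted to 10x10^6 cells/mL, 100 µM monodansylcadaverine 1 h dark at 25 °C; fluorescence 335/460 nm versus untreated; three independent experiments.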

[26] = Leishmania amazonensis, IFLA/BR/1967/PH8, 72 h

`CCCCCCn1cc(CO)[n+](CCC)n1` gave a pIC50 (Leishmania amazonensis [1]; [26]) of less than 4.00.

`CCCCn1cc(CO)[n+](C)n1` showed a pIC50 (Leishmania amazonensis [1]; [26]) of less than 4.00.

`CCCCn1cc(CO)[n+](CCC)n1` gave a pIC50 (Leishmania amazonensis [1]; [26]) of less than 4.00.

`CCCCCCCCCCCCCCCCOP(=O)([O-])OCC[N+](C)(C)C` [MILTEFOSINE] showed a pIC50 (Leishmania amazonensis [1]; [26]) of 4.66, a pIC50 (Leishmania amazonensis [2]) of 4.88 and a pIC50 (Leishmania amazonensis [3]) of 4.72. It also gave a pIC50 (Leishmania amazonensis [4]) of 5.38, a pIC50 (Leishmania amazonensis [5]) of 5.18 and a pIC50 (Leishmania amazonensis [6]) of 4.90. For the same compound, the CC50 at 72 h [7] was 144 µM, the “Ratio CC50/IC50” value [8] was 34.2 and the “Ratio CC50/IC50” value [9] was 21.7. The “Ratio CC50/IC50” value [10] was 11.3, the Activity (Leishmania amazonensis [11]) was 66.7% and the Activity (Leishmania amazonensis [12]) was 53.22%. The Activity (Leishmania amazonensis [13]) was 12.23%, the Activity (Leishmania amazonensis [14]) was 7.15% and the Activity (Leishmania amazonensis [15]) was “Active”.

For `CCCCCCCCCCn1cc(CO)[n+](CCC)n1` [listing 1 of 2 here], the pIC50 (Leishmania amazonensis [1]) was 6.15 and the CC50 (Peritoneal macrophage) was 3.9 µM.

`CCCCCCCCCCn1cc(CO)[n+](C)n1` [listing 1 of 2 here] showed a pIC50 (Leishmania amazonensis [1]) of 4.84.

With `CCCCCCCCCCn1cc(CO)[n+](CCC)n1` [listing 2 of 2 here] the pIC50 (Leishmania amazonensis [1]; [26]) was 6.14 and the CC50 (Peritoneal macrophage) was 4.6 µM.

For `CCCCCCCCCCn1cc(CO)[n+](C)n1` [listing 2 of 2 here], the Activity (Leishmania amazonensis [16]) was “Active”, the Activity (Leishmania amazonensis [17]) was “inactive” and the Activity (Leishmania amazonensis [18]) was “inactive”. For the same compound, the Activity (Leishmania amazonensis [19]) was “Active”, the Activity (Leishmania amazonensis [20]) was “inactive” and the Activity (Leishmania amazonensis [21]) was “Active”. The Activity (Leishmania amazonensis [22]) was “Active”, the Activity (Leishmania amazonensis [23]) was “Active” and the Activity (Leishmania amazonensis [24]) was “Active”. For the same compound, the Activity (Leishmania amazonensis [25]) was “inactive”.

In the case of `CCCCCCn1cc(CO)[n+](C)n1`, the pIC50 (Leishmania amazonensis [1]; [26]) was less than 4.00.
